From PubChem
CCR6 antagonist = CCR6 receptor antagonists, primary screen, cell-based, CHO-K1, luminescence, beta-arrestin, uHTS. inhibition, % at 20 µM. 340,000 compounds, 0.49% hits. CHO-K1 CCR6 PathHunter beta-arrestin, CCL20-stimulated. C-C chemokine receptor type 6 (Homo sapiens), P51684. AID 493098, 2011;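 active = compounds whose inhibition of the agonist-driven luminescence signal at 20 µM reaches about 50%, limit read from the data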;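 note: cells stimulated with CCL20 at 14 nM final; plate controls were DMSO with CCL20 for no effect and DMSO without agonist for full effect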
APJ antagonist = antagonists of human apelin receptor APJ, primary screen, CHO-K1 cells, beta-arrestin complementation, luminescence; inhibition, % at 20 µM; 330,000 compounds, 0.32% hits;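 active = inhibition above about 40% at 20 µM, limit read from the data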;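 note: cells challenged with 10 nM apelin-13 agonist together with compound; plate controls were apelin-13 plus DMSO wells for no effect and DMSO wells lacking apelin-13 for full effect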
Target sequence (P35414 whole entry, looked up): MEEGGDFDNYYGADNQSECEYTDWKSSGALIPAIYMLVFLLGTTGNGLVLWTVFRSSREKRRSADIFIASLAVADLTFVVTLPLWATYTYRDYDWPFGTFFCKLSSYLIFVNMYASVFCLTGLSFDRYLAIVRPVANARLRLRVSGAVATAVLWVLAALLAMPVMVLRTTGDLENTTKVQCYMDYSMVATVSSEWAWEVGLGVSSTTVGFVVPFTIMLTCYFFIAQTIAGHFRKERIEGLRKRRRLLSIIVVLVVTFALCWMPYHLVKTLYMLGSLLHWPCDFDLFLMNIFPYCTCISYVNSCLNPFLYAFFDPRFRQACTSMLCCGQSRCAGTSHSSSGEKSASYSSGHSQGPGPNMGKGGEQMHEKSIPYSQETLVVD
CXCR6 block = CXCR6 receptor inhibitors, primary screen, cell-based, beta-arrestin, luminescence, CHO-K1 PathHunter, 1536-well; C-X-C chemokine receptor type 6 (Homo sapiens), O00574; inhibition, % at 20 µM; 360,000 compounds, 0.36% hits; AID 602244, 2012; in the data active = inhibition above about 34%, passing the limit was not always enough;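 note: antagonist mode with CXCL16 agonist at 10 nM final; 0% = 10 nM CXCL16 with DMSO and 100% = unstimulated wells without agonist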
EBI2 block = EBI2 receptor antagonists, beta-arrestin recruitment, primary screen, cell-based, luminescence, 7a,25-OHC stimulation, uHTS; AID 651636, 2012; 7a,25-OHC stimulated; inhibition, % at 5 µM; 360,000 compounds, 0.81% hits; in the data active = inhibition above about 38%;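 note: enzyme fragment complementation signal reports receptor beta-arrestin coupling in cells; 0% = agonist plus DMSO wells and 100% = wells without agonist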
APJ agonist = agonists of human apelin receptor APJ, primary screen, CHO-K1 cells, PathHunter beta-arrestin, luminescence; activation, % at 20 µM; 0% DMSO wells, 100% apelin; 330,000 compounds, 0.11% hits; AID 2520, 2010;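 active = activation more than six SD over the plate average, tested at 20 µM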;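 note: 0% = DMSO alone and 100% = apelin-13 at 10 nM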
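Assay system: CHO-K1 APJ beta-arrestin complementation cell line / Compound: single test compound dose, 20 µM final, 1% DMSO / Times: overnight seeding, 90 min compound at 25 °C, 1 h detection / Technique: beta-gal luminescence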
EBI2 antag conf = EBI2 antagonist hit retest, beta-arrestin, confirmation, cell-based, single concentration, luminescence, 7a,25-OHC stimulation. AID 651997, 2013. shares compounds with EBI2 block. 2,400 compounds, 29% hits. 7a,25-OHC antagonism. inhibition, % at 5 µM;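 active = inhibition of at least 50%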
EBI2 ag = EBI2 agonist activity of antagonist hits, confirmation, counter-screen for EBI2 antagonist project, cell-based, single concentration, agonist mode, luminescence; activation, % at 5 µM; AID 652000, 2013; EBI2-expressing cells, 60 min; 0% vehicle, 100% 7α,25-dihydroxycholesterol control; shares compounds with EBI2 block; 2,400 tested, under 10 active;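 active = activation of at least 50%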
bGal counter = E. coli beta-galactosidase enzyme inhibition, confirmation, counter-screen for EBI2 antagonist project, biochemical, luminescence, single concentration; shares compounds with EBI2 block; purified beta-galactosidase, luminescent Galacton Star, 15 min; inhibition, % at 5 µM; 2,400 compounds, 1% hits;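 active = replicate-average signal at least 3 plate SD below neutral wells, shown as high inhibition, flagging enzyme-inhibiting false positives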;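 note: 0% = DMSO wells with enzyme and 100% = wells lacking enzyme; higher means stronger loss of beta-gal luminescence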
Numbers without * were called inactive; . = no result given; ! = not confirmed by another sample. A selection: hits, their analogues and other compounds. The true share with any hit is near 1.5%.

SMILES	CCR6 antagonist	APJ antagonist	CXCR6 block	EBI2 block	APJ agonist	EBI2 antag conf	EBI2 ag	bGal counter
COc1cc(/C=N/S(=O)(=O)c2ccccc2)cc(OC)c1O	-1	-46	-6	-11	-2	.	.	.
CN1CCN(NC(=O)/C=C/c2cccc(Cl)c2)CC1	6	10	-5	3	-1	.	.	.
Cc1ccc(CNC(=O)c2cc3c(s2)CN(Cc2ccccc2)C3)cc1	10	6	2	66*	-5	35	1	6
C#CCNC(=O)c1cc(-c2ccccc2)sc1N	.	.	.	-4	.	.	.	.
Cc1ccc2cccc(SCC(=O)Nc3ccc(F)cc3)c2n1	18	-11	13	-8	-3	.	.	.
COc1ccc(C(=O)NN/C(C)=C/C(=O)c2ccccc2)cc1	23	19	7	-5	-3	.	.	.
CN(C)c1ccc(/C=N/NC(=S)NCc2ccccc2)cc1	11	4	0	49*	8	28	1	4
CCC(C)Sc1ccc(-c2nc3ccc(Cl)cn3c2NCc2ccccc2)cc1 (stereo not drawn)	9	-1	-3	44*	1	28	-2	-14
Cc1ccsc1CNC1C2CC3CC(C2)CC1C3 (stereo not drawn)	4	34	0	-8	-3	.	.	.
CCc1ccc(OCC(=O)Nc2ccc(S(=O)(=O)Nc3ccccn3)cc2)cc1	10	10	-7	61*	-2	29	-1	11
O=C(NCc1ccc(Cl)cc1)C1CCN(S(=O)(=O)c2ccc(F)cc2)CC1	12	-4	-3	51*	-2	16	0	-10
Cc1cc(NCCCN2CCOCC2)n2ncc(-c3ccc(Cl)cc3)c2n1	17	15	-7	18	0	.	.	.
O=C(NCC1CCCO1)c1ccc(C(=O)NCC2CCCO2)cc1 (stereo not drawn)	-2	-8	3	-1	-1	.	.	.
CC(Oc1ccccc1)C(=O)NC1CCN(Cc2ccccc2)CC1 (stereo not drawn)	21	-3	-5	-6	-5	.	.	.
CCCCC(c1nc2ccccc2[nH]1)N(C(=O)c1ccccc1)c1ccccc1[N+](=O)[O-] (stereo not drawn)	.	.	-2	-11	.	.	.	.
O=C(c1ccc(F)cc1)C1CCN(C(=S)NCC2CCCO2)CC1 (stereo not drawn)	0	-2	-7	51*	-3	16	-1	-9
O=S(=O)(c1ccc(N2CCCC2)nc1)N1CCCC1	-2	6	-7	-1	-6	.	.	.
O=C(CCSc1nnc2ccccn12)Nc1ccc(F)cc1	10	-18	3	4	0	.	.	.
Cc1ccc(C2=NOC(=O)/C2=C\c2ccccc2)cc1	7	8	-8	7	-1	.	.	.
Cc1ccc(-c2nc3ccc(C)cn3c2Cc2cccc(F)c2)cc1	.	.	28	43*	.	46	-2	-14
COCCOC(=O)c1c(NC(=O)COC(=O)Cc2cccc(OC)c2)sc(C(N)=O)c1C	10	13	0	44*	-10	17	-2	-19
Cc1c(C(=O)N2CCN(C(=O)c3ccccc3)CC2)oc2ccc(F)cc12	10	-6	-1	51*	-6	9	0	-10
Clc1ccc(-c2csc3ncnc(Cl)c23)cc1	12	-2	4	9	-3	.	.	.
Cc1scc(C(=O)NNC(=S)NCC2CCCO2)c1C (stereo not drawn)	-1	11	0	0	1	.	.	.
COc1ccc(OCCN2CCC(C(=O)NC(c3ccc(F)cc3)c3ncccc3C)CC2)cc1 (stereo not drawn)	.	.	-3	46*	.	12	-1	-4
SMILES	CCR6 antagonist	APJ antagonist	CXCR6 block	EBI2 block	APJ agonist	EBI2 antag conf	EBI2 ag	bGal counter
COC(C(=O)N/N=C(\C)c1ccc(C(C)(C)C)cc1)c1ccccc1 (stereo not drawn)	17	-14	5	65*	-5	24	-1	-10
Cc1c(C(=O)N2CCN(S(=O)(=O)c3ccccc3)CC2)oc2ccc(Br)cc12	9	-1	1	58*	-3	35	0	9
O=C(CCc1ccccc1F)N1CCN(c2ccc(C(F)(F)F)cn2)CC1	-2	9	-1	2	-1	.	.	.
COc1ccc(-c2ccc(-c3nc4ccc(C)cn4c3NC3CCCCC3)cc2OC)cc1	26	-11	16	72*	9	65*!	0	-11
NC(=O)CSc1nc2ccc([N+](=O)[O-])cc2[nH]1	18	5	7	-5	0	.	.	.
CC(C)N(C(=O)Cn1cc(S(=O)(=O)CC(=O)NCc2ccccc2)c2ccccc21)C(C)C	-4	3	-4	5	-9	.	.	.
CCOC(=O)c1c(Nc2ccccc2)sc(/C=C2\C=Nc3ccccc32)c1O	-6	10	6	53*	-2	41	-1	7
CCCc1nc2ccc(NC(=O)c3cccs3)cc2c(=O)n1Cc1ccc(Cl)cc1	-9	6	2	43*	-2	20	3	6
O=C(NCc1ccco1)/C(=C/c1ccc(C(F)(F)F)cc1)c1nc2ccccc2[nH]1	1	16	-2	-3	-3	.	.	.
Cc1ccc2nc(-c3ccco3)c(Cc3ccccc3)n2c1	.	.	8	7	.	.	.	.
Cc1ccc(OCC(=O)N2CCN(C(=O)c3cccc(F)c3)CC2)cc1	2	9	2	84*	-2	49	2	5
COc1ccc(-n2nnc3c(SCC(=O)N4CCCc5ccccc54)ncnc32)cc1	11	-3	-1	42*	-3	4	1	6
CC(C)c1ccc(/C=C/C(=O)N2CCCCCC2)cc1	12	0	3	36	-4	.	.	.
O=C(c1ccc(Cl)cc1)N1CCC(O)(CSc2ccccc2)CC1	5	-9	2	68*	4	71*	2	4
Cc1cc(OCCCC(=O)Nc2nnc(C3CC3)s2)ccc1Cl	3	19	-2	-2	-4	.	.	.
O=C(NCCc1ccc(Cl)cc1)C1CCN(S(=O)(=O)N2CCCCC2)CC1	17	-28	0	44*	-5	14	0	6
